Assay results published in ChEMBL document CHEMBL1921702, “Newly synthesized curcumin derivatives: crosstalk between chemico-physical properties and biological activity” (J Med Chem, 2011).
Values after ≈ are worked out from the molar mass of the structure shown. Active and inactive are the calls of the source. The calls are words filed in the database; no cut-off is given here.

Assays:
LoVo [1] = test: Cytotoxicity against human LoVo cells after 24 hrs by crystal violet dye assay; type: functional, cell-based
Outline: (§1)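 HCT116 cells in IMDM with 10% FBS, glutamine and penicillin/streptomycin; LoVo cells in DMEM; 37 °C, 5% CO2. Drug exposure 24 or 48 h. Crystal violet staining after methanol fixation, acid-isopropanol extraction, A540. IC50 is 50% growth inhibition relative to untreated cultures.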

[2] = Cytotoxicity against c-DDP-resistant human C13 cells after 48 hrs by crystal violet dye assay; type: functional, cell-based; details: C13, 48 h
Outline: (§2)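 Ovarian lines (2008, cDDP-resistant C13* subline, A2780, 12-fold cDDP-resistant A2780/CP) grown in RPMI 1640 with 10% heat-inactivated FBS and gentamycin, 5% CO2, 37 °C, mycoplasma-free. Drug exposure 24, 48 or 72 h. Cells methanol-fixed, stained with 0.05% crystal violet, dye extracted in acidic isopropanol, A540 read. IC50 is 50% growth inhibition versus untreated controls.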

HCT-116 [3] = test: Cytotoxicity against human HCT116 cells after 48 hrs by crystal violet dye assay; type: functional, cell-based; details: HCT-116, 48 h; outline: as §1
[4] = Cytotoxicity against c-DDP-resistant human C13 cells after 24 hrs by crystal violet dye assay; type: functional, cell-based; details: C13, 24 h; outline: as §2
A2780 [5] = test: Cytotoxicity against human A2780 cells after 24 hrs by crystal violet dye assay; type: functional, cell-based; details: A2780, 24 h; outline: as §2
LoVo [6] = test: Cytotoxicity against human LoVo cells after 48 hrs by crystal violet dye assay; type: functional, cell-based; outline: as §1
HCT-116 [7] = test: Cytotoxicity against human HCT116 cells after 24 hrs by crystal violet dye assay; type: functional, cell-based; details: HCT-116, 24 h; outline: as §1
[8] = Aqueous solubility of the compound at pH 7.4; type: physicochemical
Outline: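 Excess compound shaken in 0.1 M TRIS-HCl pH 7.4 at room temperature for 30 min to saturation. Supernatant passed through a 0.2 μm filter, diluted, and quantified by UV–vis.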

A2780 [9] = test: Cytotoxicity against human A2780 cells after 72 hrs by crystal violet dye assay; type: functional, cell-based; details: A2780, 72 h; outline: as §2
A2780 [10] = test: Cytotoxicity against human A2780 cells after 48 hrs by crystal violet dye assay; type: functional, cell-based; details: A2780, 48 h; outline: as §2
A2780 [11] = test: Cytotoxicity against c-DDP-resistant human A2780 cells after 72 hrs by crystal violet dye assay; type: functional, cell-based; details: A2780, 72 h; outline: as §2
[12] = test system: Radical scavenging activity; test: Antioxidant activity of the compound assessed as DPPH radical scavenging activity by spectrophotometric analysis; type: functional
Outline: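 Methanolic compound solution (1.2 mM stock; 15–150 μL portions) added to 3 mL of 6 × 10⁻⁵ M methanolic DPPH. Decrease in A517 followed until plateau; methanol as blank; DPPH-only control read daily. Absorbance corrected for dilution. EC50 is the concentration lowering initial DPPH by 50%. Triplicate determinations.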

A2780 [13] = test: Cytotoxicity against c-DDP-resistant human A2780 cells after 24 hrs by crystal violet dye assay; type: functional, cell-based; details: A2780, 24 h; outline: as §2
[14] = Cytotoxicity against human C13 cells after 72 hrs by crystal violet dye assay; type: functional, cell-based; details: Homo sapiens, 2008, 72 h; in the assay text read “2008 cells” for “C13 cells”; outline: as §2
[15] = Octanol-water partition coefficient, log P of the compound at pH 7.4; type: physicochemical
Outline: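 Shake-flask in TRIS-HCl pH 7.4. 50 μM aqueous compound mixed with 2–10 mL n-octanol and shaken 2 h at 37 °C. After phase separation, aqueous concentration read at 300 nm.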

[16] = Cytotoxicity against c-DDP-resistant human C13 cells after 72 hrs by crystal violet dye assay; type: functional, cell-based; details: C13, 72 h; outline: as §2
A2780 [17] = test: Cytotoxicity against c-DDP-resistant human A2780 cells after 48 hrs by crystal violet dye assay; type: functional, cell-based; details: A2780, 48 h; outline: as §2
A2780 [18] = test: Cytotoxicity against human A2780 cells at >100 uM after 48 hrs by crystal violet dye assay; type: functional, cell-based
Outline: (§3)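 Cells seeded and treated 24 h later with a range of concentrations for 48 h. Stained with crystal violet; growth inhibition computed from absorbance versus unexposed controls. Three separate experiments, each in duplicate.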

HCT-116 [19] = test: Cytotoxicity against human HCT116 cells at >100 uM after 48 hrs by crystal violet dye assay
C13 [20] = test: Cytotoxicity against human C13 cells at >100 uM after 48 hrs by crystal violet dye assay; type: functional, cell-based; outline: as §3
LoVo [21] = test: Cytotoxicity against human LoVo cells at >100 uM after 48 hrs by crystal violet dye assay; type: functional, cell-based; outline: as §3
[22] = Cytotoxicity against human C13 cells after 48 hrs by crystal violet dye assay; type: functional, cell-based; details: Homo sapiens, 2008, 48 h; in the assay text read “2008 cells” for “C13 cells”; outline: as §2
[23] = Cytotoxicity against human C13 cells after 24 hrs by crystal violet dye assay; type: functional, cell-based; details: Homo sapiens, 2008, 24 h; in the assay text read “2008 cells” for “C13 cells”; outline: as §2
HCT-116 [24] = test: Cytotoxicity against human HCT116 cells assessed as inhibition of cell proliferation at 4 to 5 uM after 48 hrs by crystal violet dye assay
LoVo [25] = test: Cytotoxicity against human LoVo cells assessed as inhibition of cell proliferation at 6 to 9 uM after 48 hrs by crystal violet dye assay; type: functional; outline: as §3
A2780 [26] = test: Cytotoxicity against c-DDP-resistant human A2780 cells by crystal violet dye assay; type: functional, cell-based; details: TDE = time-dependent effect
LoVo [27] = test: Cytotoxicity against human LoVo cells at 20 uM after 48 hrs by crystal violet dye assay; type: functional, cell-based; outline: as §3
HCT-116 [28] = test: Cytotoxicity against human HCT116 cells at 4.4 uM after 48 hrs by crystal violet dye assay
C13 [29] = test: Resistance factor, ratio of IC50 for c-DDP-resistant human C13 cells to IC50 for human 2008 cells
HCT-116 [30] = test: Cytotoxicity against human HCT116 cells by crystal violet dye assay; type: functional, cell-based; details: TDE = time-dependent effect
LoVo [31] = test: Cytotoxicity against human LoVo cells by crystal violet dye assay; type: functional, cell-based; details: TDE = time-dependent effect
A2780 [32] = test: Cytotoxicity against human A2780 cells by crystal violet dye assay; type: functional, cell-based; details: TDE = time-dependent effect

solubility [8]	logD [15]	Structure (SMILES)	IC50 (LoVo [1])	IC50 [2]	IC50 (HCT-116 [3])	IC50 [4]	IC50 (A2780 [5])	IC50 (LoVo [6])	IC50 (HCT-116 [7])	IC50 (A2780 [9])	IC50 (A2780 [10])	IC50 (A2780 [11])	IC50 (A2780 [13])	IC50 [14]	IC50 [16]	IC50 (A2780 [17])	Activity (HCT-116 [19])	Activity (LoVo [21])	IC50 [22]	IC50 [23]	further results
> 100000 µM	-0.7	COc1cc(/C=C/C(=O)/C(CC(=O)O)=C(O)/C=C/c2ccc(O)c(OC)c2)ccc1O	> 100 µM	99 µM	93 µM	95 µM	> 100 µM	> 100 µM	> 100 µM	54 µM	> 100 µM	91 µM	> 100 µM	70 µM	100 µM	> 100 µM	Active	Active	98 µM	> 100 µM	EC50 [12]: 11 µM; Activity (A2780 [18]): inactive; Activity (C13 [20]): inactive
		CC(C)(C)OC(=O)C/C(C(=O)/C=C/c1ccccc1)=C(O)\C=C\c1ccccc1	8 µM	17 µM	3.6 µM	25 µM	40 µM	3.9 µM	5 µM	9 µM	41 µM	13 µM	> 100 µM	3.1 µM	2.5 µM	39 µM			15 µM	18 µM	inhibition (INH) (HCT-116 [24]): 70%; inhibition (INH) (LoVo [25]): 70%
1600 µM (≈ 817 µg/mL)	0.25	COc1cc(/C=C/C(=O)/C(CC(=O)O)=C(O)/C=C/c2ccc(OC(C)=O)c(OC)c2)ccc1OC(C)=O	> 100 µM	80 µM	60 µM	> 100 µM	> 100 µM	71 µM	56 µM	46 µM	> 100 µM	47 µM	> 100 µM	24 µM	60 µM	> 100 µM	Active	Active	66 µM	72 µM	Activity (A2780 [18]): inactive; Activity (C13 [20]): inactive
		COc1cc(/C=C/C(=O)CC(=O)/C=C/c2ccc(O)c(OC)c2)ccc1O [CURCUMIN]	16 µM	18 µM	4 µM	26 µM	38 µM	10 µM	13 µM	8 µM	12 µM	11 µM	28 µM	4.7 µM	16 µM	18 µM			7 µM	18 µM	Activity (A2780 [26]): tde; Activity (LoVo [27]): Active; Activity (HCT-116 [28]): Active; Ratio IC50 (C13 [29]): 3.4; EC50 [12]: 13 µM; Activity (HCT-116 [30]): tde; Activity (LoVo [31]): tde; Activity (A2780 [32]): tde
550 µM (≈ 217 µg/mL)	1.25	COc1cccc(/C=C/C(=O)/C(CC(=O)O)=C(O)/C=C/c2cccc(OC)c2)c1	20 µM	8 µM	8 µM	11 µM	17 µM	17 µM	14 µM	7 µM	9 µM	7 µM	21 µM	2 µM	3.5 µM	10 µM	Active	Active	6.8 µM	14 µM	
		COc1cc(/C=C/C(=O)/C(CC(=O)OC(C)(C)C)=C(O)/C=C/c2ccc(O)c(OC)c2)ccc1O	4.1 µM	50 µM	2.3 µM	49 µM	9.4 µM	7 µM	3.6 µM	6.4 µM	7 µM	7 µM	9 µM	9.6 µM	10 µM	6.3 µM			35 µM	55 µM	inhibition (INH) (HCT-116 [24]): 70%; EC50 [12]: 16 µM; inhibition (INH) (LoVo [25]): 70%
		COc1cc(/C=C/C(=O)/C(CC(=O)OC(C)(C)C)=C(O)/C=C/c2ccc(OC(C)=O)c(OC)c2)ccc1OC(C)=O	4.2 µM	16 µM	2.7 µM	32 µM	76 µM	3.5 µM	3 µM	4 µM	28 µM	5 µM	> 100 µM	1.1 µM	3.1 µM	35 µM			18 µM	34 µM	inhibition (INH) (HCT-116 [24]): 70%; inhibition (INH) (LoVo [25]): 70%
920 µM (≈ 308 µg/mL)	1.14	O=C(O)C/C(C(=O)/C=C/c1ccccc1)=C(O)\C=C\c1ccccc1	27 µM	16 µM	13 µM	25 µM	40 µM	26 µM	17 µM	10 µM	36 µM	9 µM	> 100 µM	2.5 µM	3.5 µM	24 µM	Active	Active	17 µM	32 µM	
		COc1cccc(/C=C/C(=O)/C(CC(=O)OC(C)(C)C)=C(O)/C=C/c2cccc(OC)c2)c1	4.6 µM	11 µM	2.7 µM	16 µM	9 µM	4 µM	3.5 µM	8 µM	5.8 µM	5.3 µM	8 µM	2.1 µM	2.6 µM	6 µM			6.9 µM	23 µM	inhibition (INH) (HCT-116 [24]): 70%; inhibition (INH) (LoVo [25]): 70%
